Compounds with a hit are over-represented: about 1.3% of the library has one in this group of screens.
S1P4 agonist – activates the human S1P4 receptor; O95977; S1P4-expressing cell line, agonist reporter assay; activation, % at 4.98 µM; 220,000 tested, 0.35% active; AID 1509; in the data active means activation above about 11%;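 further: 0% = DMSO vehicle and 100% = reference agonist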
Calb biofilm kill – mixtures killing C. albicans biofilm | C. albicans biofilm persisters + clotrimazole, fluorescence viability; primary screen in compound mixtures of four per well | inhibition, % at 7.6 µM | 120,000 tested, 0.02% active | AID 1242;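 active means inhibition above 30.3% in the primary screen of four-compound pools, then above 30% when the compound was retested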;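 further: compounds exposed to preformed 24 h biofilms for 48 h; 0% = untreated biofilm control and 100% = clotrimazole plus chlorhexidine kill blank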
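Incubation: 24 h biofilm formation, then 48 h compound exposure, 37 °C | Material: C. albicans biofilms | Buffer or medium: RPMI/MOPS medium, pH 7.0 | Measured by: 2-h Alamar Blue fluorescence, 535/590 nm excitation/emission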
Dynein cargo inh – dynein cargo transport inhibition; 3617.4 mouse cells, GR-EGFP nuclear translocation imaging; test concentration mostly 20 µM; stimulated with dexamethasone, 1 µM; hits give low values; z-score, hits read low; 220,000 tested, 0.47% active;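 active means plate z-score of nuclear minus cytoplasmic receptor signal below a set negative limit, without overly bright fluorescence or cell loss, cut at about -3.5 in these data, passing the limit was not always enough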;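 further: z-score of nuclear minus cytoplasmic ring GR-EGFP intensity difference per well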
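medium = tetracycline-free induction medium containing charcoal-stripped FBS | probe or stimulus = dexamethasone, 1.0 µM final | timing = 48 h induction, then 1 h compound, then 30 min agonist, 37 °C | detection = automated 10x imaging of fixed Hoechst-stained cells | read-out basis = nuclear versus cytoplasmic GR-EGFP signal, averaged per well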
S1P4 antagonist – antagonists of human S1P4 receptor; O95977; inhibition, % at 4.98 µM; S1P4-expressing cells, antagonist mode, reporter read-out; 220,000 tested, 0.26% active; AID 1510; in the data active means inhibition above about 29%;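 further: 0% = wells stimulated with agonist and 100% = vehicle wells without agonist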
TbHK1 inh – T. brucei hexokinase 1 inhibition; AID 1430; recombinant TbHK1, G6PDH-coupled NADH A340; inhibition, % at 10 µM; 220,000 tested, 0.11% active;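 active means inhibition of 50% or more in the single-dose primary screen; inactive means inhibition below 50%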
S1P3 antag – blocks the human S1P3 receptor. AID 485. 170,000 tested, 0.27% active. CHO S1P3 NFAT-BLA reporter, FRET fluorescence, antagonist mode. inhibition, % at 4.98 µM. Q99500;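 active means inhibition above the plate cutoff, the mean inhibition of test wells on that plate plus 3 SD, cut at about 28% in these data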;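 further: cells challenged with S1P at its EC80 of 0.8 µM; blue over green emission ratio from cleaved BLA substrate after 4 h stimulation; 0% = S1P-stimulated wells and 100% = unstimulated DMSO-only wells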
S1P4 antag conf – human S1P4 antagonism, confirmation; S1P4-expressing cell line, antagonist mode, reporter read-out; 520 tested, 71% active; shares compounds with S1P4 antagonist; inhibition, % at 4.98 µM; in the data active means inhibition above about 30%
S1P1 antagonist – blocks human S1P1, counter-screen for S1P4 antagonists | inhibition, % at 4.98 µM | cell-based S1P1 antagonist counterscreen, inhibition | 520 tested, 37% active | shares compounds with S1P4 antagonist | AID 1564; in the data active means inhibition above about 40%;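 further: receptor stimulated with S1P near its EC80; 0% = agonist stimulated wells and 100% = vehicle only wells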
Target sequence (P21453 whole entry, looked up): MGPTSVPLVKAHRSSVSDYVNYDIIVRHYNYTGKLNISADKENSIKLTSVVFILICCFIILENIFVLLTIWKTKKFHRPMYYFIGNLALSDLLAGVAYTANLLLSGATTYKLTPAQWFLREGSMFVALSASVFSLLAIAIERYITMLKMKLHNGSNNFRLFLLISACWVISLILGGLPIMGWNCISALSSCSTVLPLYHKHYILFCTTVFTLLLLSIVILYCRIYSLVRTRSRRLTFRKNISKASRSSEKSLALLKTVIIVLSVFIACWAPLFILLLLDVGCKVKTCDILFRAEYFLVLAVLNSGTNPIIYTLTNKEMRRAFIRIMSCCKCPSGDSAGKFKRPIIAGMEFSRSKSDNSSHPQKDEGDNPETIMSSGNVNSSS
An asterisk follows results filed as active.

COc1ccc2c(c1)c(/C=N/Nc1nc3ccccc3[nH]1)c(C)n2C was read as S1P4 agonist 1, Calb biofilm kill 3, Dynein cargo inh 0.27, S1P4 antagonist 32*, TbHK1 inh -52, S1P3 antag 11, S1P4 antag conf 23 and S1P1 antagonist -1.
For CCOC(=O)C1CCN(c2ncnc3c2[nH]c2cccc(OC)c23)CC1 the results were S1P4 agonist 0, Dynein cargo inh 0.59, S1P4 antagonist 56*, TbHK1 inh -34, S1P3 antag 16, S1P4 antag conf -4 and S1P1 antagonist 26.
`CN(NC(=O)Nc1ccc(Cl)cc1)c1c(Cl)c(Cl)nn1C` gave S1P4 agonist -3, Calb biofilm kill 16, Dynein cargo inh -0.3, S1P4 antagonist 53*, TbHK1 inh -2, S1P3 antag -19, S1P4 antag conf 47* and S1P1 antagonist 6.
Screening CNC(=S)N1CCC(NC(=O)C(Cc2ccccc2)NC(C)=O)CC1 (stereo not given) returned S1P4 agonist 1, Calb biofilm kill 18, Dynein cargo inh 0.089, S1P4 antagonist -26, TbHK1 inh -6 and S1P3 antag -4.
`Cc1ccccc1-c1cc2c(nn1)-c1ccccc1C2=O` gave S1P4 agonist -2, Dynein cargo inh -1.2, S1P4 antagonist 93*, TbHK1 inh -13, S1P4 antag conf 10 and S1P1 antagonist 8.
`CCCCCCCCC[n+]1cccc2c3ccccc3ccc21` gave S1P4 agonist -4, Dynein cargo inh 1.4, S1P4 antagonist -8 and TbHK1 inh -6.
Screening O=c1oc2ccccc2c2oc3cc(O)c(O)cc3c12 returned S1P4 agonist 0, Calb biofilm kill 14, Dynein cargo inh -1.5, S1P4 antagonist 10, TbHK1 inh -29 and S1P3 antag -20.
Cc1ccc(C)c(N(C(=O)Cn2nnc3ccccc32)C(C(=O)NCc2ccco2)c2ccncc2)c1 (stereo not given) was read as S1P4 agonist -1, Dynein cargo inh 1.7, S1P4 antagonist 34*, TbHK1 inh 4, S1P3 antag -20, S1P4 antag conf 0 and S1P1 antagonist 15.
Screening O=C(NCC1CCCO1)C(=O)c1c[nH]c2ccccc12 (stereo not given) returned S1P4 agonist -1, Calb biofilm kill 20, Dynein cargo inh 0.036, S1P4 antagonist 2, TbHK1 inh -8 and S1P3 antag -4.
`Cc1ccnc(N2C(=O)c3cccc4c([N+](=O)[O-])ccc(c34)C2=O)c1` gave S1P4 agonist 1, Dynein cargo inh 3.3, S1P4 antagonist 105*, TbHK1 inh -24, S1P4 antag conf 115* and S1P1 antagonist 133*.
Screening CCS(=O)(=O)N1CCN(C(=O)c2cc(OC)cc(OC)c2)CC1 returned S1P4 agonist -2, Dynein cargo inh -0.33, S1P4 antagonist -21, TbHK1 inh 2 and S1P3 antag 0.
COC(=O)CCSc1cc(NCCOC(C)=O)c([N+](=O)[O-])c2nonc12 was read as S1P4 agonist 0, Calb biofilm kill 14, Dynein cargo inh -0.43, S1P4 antagonist -14, TbHK1 inh 17 and S1P3 antag 1.
O=C(CCSc1nnc(-c2ccco2)o1)N1CCOCC1 was read as S1P4 agonist -1, Calb biofilm kill 6, Dynein cargo inh -0.8, S1P4 antagonist 8, TbHK1 inh 17 and S1P3 antag 13.
Cc1noc(C(=O)Nc2cccc(O)c2)c1Cl was read as S1P4 agonist 2, Calb biofilm kill 15, Dynein cargo inh -0.2, S1P4 antagonist 0, TbHK1 inh -2 and S1P3 antag -1.
For Cc1noc(C)c1S(=O)(=O)N1CCCC(C(=O)c2cccc(OC(C)C)c2)C1 (stereo not given) the results were S1P4 agonist 2, Calb biofilm kill 7, Dynein cargo inh -0.21, S1P4 antagonist -5, TbHK1 inh -3 and S1P3 antag -2.
